Results taken from the M2OR odorant receptor database.

What was measured:
Conditions in all cases: stereoisomer not certain
OR13C2 (Homo sapiens) = target: T1, OR13C2 (Homo sapiens) (UniProt Q8NGS9)
T1 sequence (whole entry): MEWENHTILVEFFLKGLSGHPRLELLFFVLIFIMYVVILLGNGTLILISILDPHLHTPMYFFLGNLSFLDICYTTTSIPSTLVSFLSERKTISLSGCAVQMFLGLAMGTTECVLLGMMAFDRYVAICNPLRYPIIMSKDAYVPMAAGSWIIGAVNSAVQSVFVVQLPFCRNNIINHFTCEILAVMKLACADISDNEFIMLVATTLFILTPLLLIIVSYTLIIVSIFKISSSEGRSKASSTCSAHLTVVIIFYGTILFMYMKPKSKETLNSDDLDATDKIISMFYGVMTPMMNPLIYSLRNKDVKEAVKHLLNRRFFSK
Procedure, shortened: (§1)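 Each receptor–molecule pair is labelled responsive or non-responsive (inactive) according to whether the original authors judged the measured signal statistically different from baseline. The data were taken from the main text and supplementary material of published papers and checked for typos and inconsistencies. Assay methods differed by source, with transient luciferase assays in mammalian cell lines being common.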

OR13C3 (Homo sapiens) = target: T2, OR13C3 (Homo sapiens) (UniProt Q8NGS6)
T2 sequence (whole entry): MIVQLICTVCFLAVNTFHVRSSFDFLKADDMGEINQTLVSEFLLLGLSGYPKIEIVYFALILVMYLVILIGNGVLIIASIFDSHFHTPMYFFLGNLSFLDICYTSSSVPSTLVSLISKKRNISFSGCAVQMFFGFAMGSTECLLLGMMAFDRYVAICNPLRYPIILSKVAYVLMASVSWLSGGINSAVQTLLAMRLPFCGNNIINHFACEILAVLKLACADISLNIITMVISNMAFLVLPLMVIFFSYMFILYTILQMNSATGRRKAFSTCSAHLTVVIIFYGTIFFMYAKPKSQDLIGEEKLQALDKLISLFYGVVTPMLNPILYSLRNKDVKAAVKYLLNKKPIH
Procedure, shortened: as §1

OR13C4 (Homo sapiens) = target: T3, OR13C4 (Homo sapiens) (UniProt Q8NGS5)
T3 sequence (whole entry): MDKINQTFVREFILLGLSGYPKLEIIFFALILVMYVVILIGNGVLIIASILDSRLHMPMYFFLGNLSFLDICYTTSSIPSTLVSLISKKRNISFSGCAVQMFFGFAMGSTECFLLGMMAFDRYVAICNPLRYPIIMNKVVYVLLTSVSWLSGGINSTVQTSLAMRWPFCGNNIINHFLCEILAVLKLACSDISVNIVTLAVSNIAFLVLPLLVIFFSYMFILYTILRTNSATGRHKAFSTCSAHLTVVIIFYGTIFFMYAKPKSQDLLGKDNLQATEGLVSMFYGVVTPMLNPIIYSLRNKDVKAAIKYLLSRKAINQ
Procedure, shortened: as §1

OR13C5 (Homo sapiens) = target: T4, OR13C5 (Homo sapiens) (UniProt Q8NGS8)
T4 sequence (whole entry): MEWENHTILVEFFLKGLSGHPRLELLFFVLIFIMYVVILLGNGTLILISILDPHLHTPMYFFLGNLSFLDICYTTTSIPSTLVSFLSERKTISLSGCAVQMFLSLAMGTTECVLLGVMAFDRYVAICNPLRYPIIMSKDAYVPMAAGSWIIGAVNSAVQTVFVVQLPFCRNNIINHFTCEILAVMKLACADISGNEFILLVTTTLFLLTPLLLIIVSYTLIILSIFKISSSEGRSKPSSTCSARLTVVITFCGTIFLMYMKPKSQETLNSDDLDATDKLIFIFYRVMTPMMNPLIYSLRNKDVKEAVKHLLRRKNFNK
Procedure, shortened: as §1

OR13C8 (Homo sapiens) = target: T5, OR13C8 (Homo sapiens) (UniProt Q8NGS7)
T5 sequence (whole entry): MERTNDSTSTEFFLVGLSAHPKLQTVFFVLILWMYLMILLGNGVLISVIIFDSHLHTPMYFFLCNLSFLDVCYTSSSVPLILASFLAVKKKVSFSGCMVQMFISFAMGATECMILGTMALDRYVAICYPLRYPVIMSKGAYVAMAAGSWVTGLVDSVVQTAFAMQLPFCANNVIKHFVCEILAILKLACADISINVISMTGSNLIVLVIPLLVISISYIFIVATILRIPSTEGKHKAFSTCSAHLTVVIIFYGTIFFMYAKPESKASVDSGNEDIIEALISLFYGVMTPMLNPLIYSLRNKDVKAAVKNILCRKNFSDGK
Procedure, shortened: as §1

OR13C9 (Homo sapiens) = target: T6, OR13C9 (Homo sapiens) (UniProt Q8NGT0)
T6 sequence (whole entry): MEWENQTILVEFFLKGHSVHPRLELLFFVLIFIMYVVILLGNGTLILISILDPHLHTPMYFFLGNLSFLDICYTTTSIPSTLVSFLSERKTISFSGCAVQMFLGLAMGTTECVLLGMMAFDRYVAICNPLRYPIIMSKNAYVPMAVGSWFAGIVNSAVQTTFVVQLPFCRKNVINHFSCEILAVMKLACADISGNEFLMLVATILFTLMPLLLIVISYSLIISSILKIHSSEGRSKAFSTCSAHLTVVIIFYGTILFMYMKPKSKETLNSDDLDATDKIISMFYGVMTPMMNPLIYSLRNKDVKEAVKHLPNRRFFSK
Procedure, shortened: as §1

OR13D1 (Homo sapiens) = target: T7, OR13D1 (Homo sapiens) (UniProt Q8NGV5)
T7 sequence (whole entry): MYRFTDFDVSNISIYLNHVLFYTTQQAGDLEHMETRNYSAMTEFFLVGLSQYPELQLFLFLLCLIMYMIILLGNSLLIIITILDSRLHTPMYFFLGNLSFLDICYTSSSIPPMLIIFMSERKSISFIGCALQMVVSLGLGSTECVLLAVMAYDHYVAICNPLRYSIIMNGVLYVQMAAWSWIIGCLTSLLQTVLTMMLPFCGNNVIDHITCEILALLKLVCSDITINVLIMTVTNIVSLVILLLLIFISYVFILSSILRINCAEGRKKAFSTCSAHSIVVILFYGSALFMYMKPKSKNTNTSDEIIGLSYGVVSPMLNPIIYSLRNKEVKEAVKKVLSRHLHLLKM
Procedure, shortened: as §1

OR13F1 (Homo sapiens) = target: T8, OR13F1 (Homo sapiens) (UniProt Q8NGS4)
T8 sequence (whole entry): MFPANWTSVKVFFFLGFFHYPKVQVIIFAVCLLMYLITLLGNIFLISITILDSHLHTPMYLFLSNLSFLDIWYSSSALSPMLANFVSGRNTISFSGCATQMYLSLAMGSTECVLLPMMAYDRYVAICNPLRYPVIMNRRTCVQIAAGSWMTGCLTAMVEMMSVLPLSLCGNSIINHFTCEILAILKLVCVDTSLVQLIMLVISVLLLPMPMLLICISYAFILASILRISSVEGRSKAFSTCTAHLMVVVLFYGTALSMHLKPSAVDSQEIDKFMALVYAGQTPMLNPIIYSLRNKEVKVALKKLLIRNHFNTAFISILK
Procedure, shortened: as §1

OR13G1 (Homo sapiens) = target: T9, OR13G1 (Homo sapiens) (UniProt Q8NGZ3)
T9 sequence (whole entry): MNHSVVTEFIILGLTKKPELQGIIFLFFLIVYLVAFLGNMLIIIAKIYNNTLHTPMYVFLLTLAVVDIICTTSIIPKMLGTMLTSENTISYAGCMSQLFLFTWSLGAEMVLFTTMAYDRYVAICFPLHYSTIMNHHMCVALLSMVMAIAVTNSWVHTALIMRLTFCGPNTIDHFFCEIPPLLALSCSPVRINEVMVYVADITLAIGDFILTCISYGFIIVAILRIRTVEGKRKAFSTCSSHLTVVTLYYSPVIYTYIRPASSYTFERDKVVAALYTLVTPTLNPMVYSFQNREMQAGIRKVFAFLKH
Procedure, shortened: as §1

OR13H1 (Homo sapiens) = target: T10, OR13H1 (Homo sapiens) (UniProt Q8NG92)
T10 sequence (whole entry): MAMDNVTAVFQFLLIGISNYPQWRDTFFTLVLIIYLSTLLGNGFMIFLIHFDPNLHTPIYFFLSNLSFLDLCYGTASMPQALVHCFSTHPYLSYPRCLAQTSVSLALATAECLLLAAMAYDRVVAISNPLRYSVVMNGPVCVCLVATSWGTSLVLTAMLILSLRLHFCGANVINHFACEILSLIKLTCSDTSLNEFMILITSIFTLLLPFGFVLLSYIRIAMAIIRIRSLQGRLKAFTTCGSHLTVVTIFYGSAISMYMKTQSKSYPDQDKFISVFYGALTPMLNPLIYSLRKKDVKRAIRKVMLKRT
Procedure, shortened: as §1

OR13J1 (Homo sapiens) = target: T11, OR13J1 (Homo sapiens) (UniProt Q8NGT2)
T11 sequence (whole entry): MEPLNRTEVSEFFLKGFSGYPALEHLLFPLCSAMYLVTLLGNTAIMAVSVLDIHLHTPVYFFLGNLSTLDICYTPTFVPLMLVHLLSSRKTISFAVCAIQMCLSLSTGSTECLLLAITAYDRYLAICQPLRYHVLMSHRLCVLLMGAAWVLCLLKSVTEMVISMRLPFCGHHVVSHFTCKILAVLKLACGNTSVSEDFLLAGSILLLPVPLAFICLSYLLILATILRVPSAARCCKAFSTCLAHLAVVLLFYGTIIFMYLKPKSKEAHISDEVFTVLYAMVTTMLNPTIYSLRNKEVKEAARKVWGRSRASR
Procedure, shortened: as §1

OR14A16 (Homo sapiens) = target: T12, OR14A16 (Homo sapiens) (UniProt Q8NHC5)
T12 sequence (whole entry): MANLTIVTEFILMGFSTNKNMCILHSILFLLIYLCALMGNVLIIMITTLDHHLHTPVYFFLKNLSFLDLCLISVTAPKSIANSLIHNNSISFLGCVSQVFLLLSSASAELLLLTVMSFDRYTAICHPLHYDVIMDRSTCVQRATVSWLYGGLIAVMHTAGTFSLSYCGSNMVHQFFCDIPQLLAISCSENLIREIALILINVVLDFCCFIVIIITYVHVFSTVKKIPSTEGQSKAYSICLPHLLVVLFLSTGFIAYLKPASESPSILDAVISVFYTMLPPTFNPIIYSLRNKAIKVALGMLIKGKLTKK
Procedure, shortened: as §1

OR14A2 (Homo sapiens) = target: T13, OR14A2 (Homo sapiens) (UniProt Q96R54)
T13 sequence (whole entry): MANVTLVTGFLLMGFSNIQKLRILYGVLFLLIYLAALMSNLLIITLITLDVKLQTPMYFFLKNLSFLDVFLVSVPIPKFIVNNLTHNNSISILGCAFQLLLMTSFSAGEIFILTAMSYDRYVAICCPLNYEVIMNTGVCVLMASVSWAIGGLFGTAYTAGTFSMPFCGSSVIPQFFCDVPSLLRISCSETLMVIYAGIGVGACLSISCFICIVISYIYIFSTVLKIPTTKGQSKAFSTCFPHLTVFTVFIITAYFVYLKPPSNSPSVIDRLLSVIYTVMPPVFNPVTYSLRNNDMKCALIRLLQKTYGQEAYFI
Procedure, shortened: as §1

OR14C36 (Homo sapiens) = target: T14, OR14C36 (Homo sapiens) (UniProt Q8NHC7)
T14 sequence (whole entry): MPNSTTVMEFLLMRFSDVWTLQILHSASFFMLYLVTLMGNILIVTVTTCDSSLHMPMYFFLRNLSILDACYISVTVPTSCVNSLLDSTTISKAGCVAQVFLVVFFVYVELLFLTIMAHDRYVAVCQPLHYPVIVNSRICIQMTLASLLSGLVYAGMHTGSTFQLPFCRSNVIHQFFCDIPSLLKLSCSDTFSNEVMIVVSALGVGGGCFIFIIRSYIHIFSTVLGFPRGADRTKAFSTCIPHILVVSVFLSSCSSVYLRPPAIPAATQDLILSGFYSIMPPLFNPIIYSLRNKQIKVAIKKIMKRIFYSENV
Procedure, shortened: as §1

OR14I1 (Homo sapiens) = target: T15, OR14I1 (Homo sapiens) (UniProt A6ND48)
T15 sequence (whole entry): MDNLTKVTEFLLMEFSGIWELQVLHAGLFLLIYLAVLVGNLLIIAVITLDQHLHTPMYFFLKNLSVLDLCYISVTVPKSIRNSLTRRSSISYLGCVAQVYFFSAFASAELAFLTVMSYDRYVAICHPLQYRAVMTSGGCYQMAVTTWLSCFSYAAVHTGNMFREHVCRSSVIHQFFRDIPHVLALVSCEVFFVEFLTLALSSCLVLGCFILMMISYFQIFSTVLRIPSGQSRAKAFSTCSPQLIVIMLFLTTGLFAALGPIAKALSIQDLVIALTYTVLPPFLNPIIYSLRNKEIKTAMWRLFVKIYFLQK
Procedure, shortened: as §1

OR14J1 (Homo sapiens) = target: T16, OR14J1 (Homo sapiens) (UniProt Q9UGF5)
T16 sequence (whole entry): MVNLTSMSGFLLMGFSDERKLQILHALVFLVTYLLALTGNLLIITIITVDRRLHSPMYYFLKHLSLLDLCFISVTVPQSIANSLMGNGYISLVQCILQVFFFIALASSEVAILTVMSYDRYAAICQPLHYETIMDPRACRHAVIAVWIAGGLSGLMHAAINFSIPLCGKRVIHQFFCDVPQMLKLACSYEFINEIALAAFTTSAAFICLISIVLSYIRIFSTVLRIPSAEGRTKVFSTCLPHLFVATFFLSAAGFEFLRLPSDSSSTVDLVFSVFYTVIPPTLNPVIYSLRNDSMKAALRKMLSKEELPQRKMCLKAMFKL
Procedure, shortened: as §1

OR14K1 (Homo sapiens) = target: T17, OR14K1 (Homo sapiens) (UniProt Q8NGZ2)
T17 sequence (whole entry): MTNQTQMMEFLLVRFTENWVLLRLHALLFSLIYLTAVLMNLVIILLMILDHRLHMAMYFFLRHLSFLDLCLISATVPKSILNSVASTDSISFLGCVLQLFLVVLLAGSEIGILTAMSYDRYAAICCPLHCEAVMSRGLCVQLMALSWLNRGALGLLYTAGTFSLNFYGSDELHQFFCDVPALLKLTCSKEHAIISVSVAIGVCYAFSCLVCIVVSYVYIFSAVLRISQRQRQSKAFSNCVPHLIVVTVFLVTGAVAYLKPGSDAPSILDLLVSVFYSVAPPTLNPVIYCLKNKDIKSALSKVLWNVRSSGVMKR
Procedure, shortened: as §1

OR1A1 (Homo sapiens) = target: T18, OR1A1 (Homo sapiens) (UniProt Q9P1Q5)
T18 sequence (whole entry): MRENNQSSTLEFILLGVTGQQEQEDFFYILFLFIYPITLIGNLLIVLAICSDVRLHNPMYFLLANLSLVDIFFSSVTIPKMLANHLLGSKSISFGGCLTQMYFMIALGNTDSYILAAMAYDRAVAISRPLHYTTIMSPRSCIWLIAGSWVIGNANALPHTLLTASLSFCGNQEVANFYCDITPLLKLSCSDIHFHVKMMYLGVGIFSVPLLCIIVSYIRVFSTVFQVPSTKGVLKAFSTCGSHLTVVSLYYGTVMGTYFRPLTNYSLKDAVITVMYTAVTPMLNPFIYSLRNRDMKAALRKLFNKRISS
Procedure, shortened: as §1

Measured: odorant receptor agonist call

CCCCCC(S)C(C)CO (centres undefined)
active: OR13C9 (Homo sapiens)
inactive: all other assays above

CCCCC(=O)O
inactive: OR1A1 (Homo sapiens)
